pIC50: −log10 of the molar value.
Test system: B16
Assay: In vitro compound's ability to inhibit the replication of cultured B16 melanoma cells
Assay type: functional
Conditions: Mus musculus, read-out: ID50 (the source's name)
How it was run: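 B16/F10 melanoma cells, kept as monolayers at 37 °C in Eagle's MEM with Hanks' salts plus 10% fetal calf serum, were seeded from exponential growth at 1.5 to 3 × 10⁵ cells per 25-cm² flask. Compound (0.1 μM–0.1 mM) was added at seeding. After 72 h, cells were trypsinized and counted electronically. ID50 was read graphically from at least two replicate experiments.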

| pIC50 | Compound |
| --- | --- |
| 4.00 | O=C(O)c1ccc(N[C@@H]2O[C@H](CO)[C@@H](O)[C@H](O)[C@H]2O)cc1 |
| 4.43 | CC1O[C@@H](Nc2ccc(C(=O)O)cc2)[C@@H](O)C(O)[C@H]1O (stereo partly drawn) |
| 4.42 | O=C(O)c1ccc(N[C@@H]2OC[C@@H](O)C(O)[C@@H]2O)cc1 (stereo partly drawn) |
| 4.00 | O=C(O)c1ccc(N[C@@H]2OC[C@@H](O)C(O)[C@H]2O)cc1 (stereo partly drawn) |
| 4.60 | CC(=O)OCC1O[C@@H](Nc2ccc(C(=O)OC(C)=O)cc2)[C@H](OC(C)=O)C(OC(C)=O)[C@@H]1OC(C)=O (stereo partly drawn) |
| 4.74 | CC(=O)OCC1O[C@@H](Nc2ccc(C(=O)O)cc2)[C@@H](OC(C)=O)C(OC(C)=O)[C@@H]1OC(C)=O (stereo partly drawn) |
| 4.60 | CC(=O)OC(=O)c1ccc(N[C@@H]2OC[C@@H](OC(C)=O)C(OC(C)=O)[C@@H]2OC(C)=O)cc1 (stereo partly drawn) |
| 4.31 | CC(=O)OCC1O[C@@H](Nc2ccc(C(=O)O)cc2)[C@@H](OC(C)=O)C(OC(C)=O)[C@H]1OC(C)=O (stereo partly drawn) |
| 5.40 | CC(=O)OC1[C@@H](OC(C)=O)CO[C@@H](Nc2ccc(C(=O)O)cc2)[C@@H]1OC(C)=O (stereo partly drawn) |
| 4.41 | O=C(O)c1ccc(N[C@@H]2O[C@H](CO)[C@@H](O)[C@H](O)[C@@H]2O)cc1 |
| 4.52 | O=C(O)c1ccc(N[C@@H]2O[C@H](CO)[C@H](O)[C@H](O)[C@H]2O)cc1 |
| 4.00 | O=C(O)c1ccc(N[C@@H]2OC(CO)[C@@H](O)C(O)[C@@H]2O)cc1 (stereo partly drawn) |
| 4.70 | CC(=O)OC1[C@@H](OC(C)=O)C(C)O[C@@H](Nc2ccc(C(=O)O)cc2)[C@H]1OC(C)=O (stereo partly drawn) |

— ChEMBL document CHEMBL1122290, “N-(substituted-phenyl)-D-glycopyranosylamines and their O-acetyl derivatives as potential modifiers of the formation of glycosaminoglycans” (1983)
